Measurements from ChEMBL document CHEMBL1128281 (J Med Chem, 1995).

Tests used:
Mus musculus = species on record: Mus musculus; assay: Ability to inhibit apomorphine-induced climbing behavior in mice.; type: functional
Summary of the method: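 Male CD-1 mice (18–30 g) were adapted for 1 h in wire-mesh cages, 8 per dose group. Distilled water or drug was given ip 30 or 60 min before apomorphine 1.5 mg/kg sc.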

Rattus norvegicus [1] = assay: Social interaction of rats was determined after 1 hr of intraperitoneal administration at […]; type: functional
Rattus norvegicus [2] = assay: Antipsychotic efficacy of compound at intraperitoneal dose of 0.5 mg/kg on 6.8 (A10 units) dopamine neurons in the mesolimbic region of rat; type: functional
Rattus norvegicus [3] = assay: Side effect liability of compound at intraperitoneal dose of 0.5 mg/kg on 6.2 (A9 units)dopamine neurons in the nigrostriatal in rat; type: functional
Rattus norvegicus [4] = assay: Intracranial self stimulation in rat was determined after 1 hr of intraperitoneal administration of the compound; type: functional; conditions: ip
Summary of the method: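 Male Wistar rats (300–400 g) with chronic electrodes in the medial forebrain bundle at the preoptic level, trained after 2 weeks of recovery to lever-press for biphasic square-wave pulse trains. Once baseline responding was stable, drug was given (3–6 per dose group) and compared with nondrug controls. ED50 was calculated by linear regression on percent change from control.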

Rattus norvegicus [5] = assay: Pole climb avoiding activity in rats was determined after 1 hr of intraperitoneal administration of the compound; type: functional; conditions: ip
Summary of the method: (§1)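 Male Long Evans rats trained to 80% avoidance in a discrete-trial signaled pole-climb paradigm: 25 trials per 50 min session, maximum 26 s of shock per trial. Distilled water or drug was given ip, 6 per dose group, at a 60 min pretreatment. Avoidance responses and escape failures were compared with water controls. ED50 by linear regression.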

Rattus norvegicus [6] = assay: Pole climb escape failures of rats was determined after 1 hr of intraperitoneal administration of the compound; type: functional; conditions: ip; summary of the method: as §1
Rattus norvegicus [7] = assay: Induction of catalepsy in rats was determined after 2 hr of intraperitoneal administration of the compound; type: functional; conditions: ip
Summary of the method: (§2)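 Male Wistar rats (150–250 g), 6–10 per dose group, dosed ip with distilled water or drug. Each hour for 6 h, forepaws were placed on an elevated wooden bar; remaining there 60 s counted as cataleptic.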

Rattus norvegicus [8] = species on record: Rattus norvegicus; assay: Ability to block apomorphine-induced stereotypy in rats.; type: functional
Summary of the method: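 Male Wistar rats (150–250 g), 6–10 per dose group, given distilled water or test drug ip; apomorphine 1.5 mg/kg sc 50 min later. Rats were placed singly in cages and scored 10 min afterwards for continuous stereotyped licking or sniffing. Inhibition was the number of animals protected versus controls. ED50 was obtained by probit analysis.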

Rattus norvegicus [9] = assay: Antagonistic activity administered intraperitoneally on head twitches induced by 5- HTP; type: functional; conditions: ip
Summary of the method: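 Male Wistar rats (180–280 g), groups of eight. L-5-HTP given ip (240 mg/10 mL distilled water with Tween 80); compounds given ip 30 min after 5-HTP. At 60 min post-5-HTP, head twitches were counted for 10 min per rat under white noise, then expressed as percent change from vehicle. Dose–response used 3–4 dose groups; ED50 by linear regression.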

[10] = target: T1, 5-hydroxytryptamine receptor 1A (Mus musculus, UniProt Q64264); assay: Binding affinity against 5-hydroxytryptamine 1A receptor was determined using [3H]-8-OH-DPAT radioligand
T1 sequence (Q64264 whole entry): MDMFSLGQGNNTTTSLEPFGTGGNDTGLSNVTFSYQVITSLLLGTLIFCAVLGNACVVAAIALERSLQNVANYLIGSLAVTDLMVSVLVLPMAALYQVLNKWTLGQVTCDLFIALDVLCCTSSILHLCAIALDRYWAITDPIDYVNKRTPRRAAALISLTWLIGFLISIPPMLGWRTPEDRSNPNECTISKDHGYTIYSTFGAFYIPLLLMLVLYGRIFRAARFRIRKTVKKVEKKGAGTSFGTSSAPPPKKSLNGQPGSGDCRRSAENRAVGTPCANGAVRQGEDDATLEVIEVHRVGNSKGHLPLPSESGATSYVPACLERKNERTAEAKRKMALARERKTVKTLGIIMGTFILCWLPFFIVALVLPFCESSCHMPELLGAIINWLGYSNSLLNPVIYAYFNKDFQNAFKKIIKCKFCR

[11] = target: 5-hydroxytryptamine receptor 2A (Bos taurus, UniProt Q75Z89); assay: Binding affinity against 5-hydroxytryptamine 2 receptor was determined using [ [3H]spiperone radioligand
5-hydroxytryptamine receptor 2A, sequence (Q75Z89 whole entry): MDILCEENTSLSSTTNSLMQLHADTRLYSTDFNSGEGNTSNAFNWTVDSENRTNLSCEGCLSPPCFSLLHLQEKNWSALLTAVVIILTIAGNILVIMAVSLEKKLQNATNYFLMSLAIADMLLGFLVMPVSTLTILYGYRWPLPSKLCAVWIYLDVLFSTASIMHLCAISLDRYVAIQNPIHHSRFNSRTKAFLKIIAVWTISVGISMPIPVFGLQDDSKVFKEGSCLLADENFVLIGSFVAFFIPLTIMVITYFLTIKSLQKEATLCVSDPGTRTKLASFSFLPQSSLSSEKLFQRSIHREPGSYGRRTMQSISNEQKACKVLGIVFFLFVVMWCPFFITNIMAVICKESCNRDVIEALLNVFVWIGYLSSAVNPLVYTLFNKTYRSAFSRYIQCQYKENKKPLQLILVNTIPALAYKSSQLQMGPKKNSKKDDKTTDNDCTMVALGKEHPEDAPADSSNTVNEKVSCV

[12] = target: Serotonin 2 (5-HT2) receptor (Rattus norvegicus, UniProt P30994+P08909+P14842); assay: Affinity for 5-hydroxytryptamine 2 receptor binding sites by its ability to displace [3H]spiperone from rat frontal cortex.
D(1A) dopamine receptor = D(1A) dopamine receptor (Mus musculus, UniProt Q61616); assay: Binding affinity against Dopamine receptor D1 was determined using [3H]SCH-23390 radioligand
D(1A) dopamine receptor, sequence (Q61616 whole entry): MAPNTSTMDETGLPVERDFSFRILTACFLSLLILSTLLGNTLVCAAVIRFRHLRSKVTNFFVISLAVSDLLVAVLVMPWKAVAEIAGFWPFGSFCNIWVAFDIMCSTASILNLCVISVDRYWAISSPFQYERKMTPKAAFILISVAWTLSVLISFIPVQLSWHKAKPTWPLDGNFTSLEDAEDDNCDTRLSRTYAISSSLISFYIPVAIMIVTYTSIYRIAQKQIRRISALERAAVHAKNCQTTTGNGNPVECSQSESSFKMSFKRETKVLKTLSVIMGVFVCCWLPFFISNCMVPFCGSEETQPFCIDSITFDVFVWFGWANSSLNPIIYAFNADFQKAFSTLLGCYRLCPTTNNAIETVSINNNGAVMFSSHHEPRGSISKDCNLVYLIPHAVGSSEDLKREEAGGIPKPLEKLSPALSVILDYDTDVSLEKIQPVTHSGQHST

[13] = target: Muscarinic acetylcholine receptor M3 (Rattus norvegicus, UniProt P08483); assay: Binding affinity against Muscarinic acetylcholine receptor using [3H]quinuclidinyl benzilate
Muscarinic acetylcholine receptor M3, sequence (P08483 whole entry): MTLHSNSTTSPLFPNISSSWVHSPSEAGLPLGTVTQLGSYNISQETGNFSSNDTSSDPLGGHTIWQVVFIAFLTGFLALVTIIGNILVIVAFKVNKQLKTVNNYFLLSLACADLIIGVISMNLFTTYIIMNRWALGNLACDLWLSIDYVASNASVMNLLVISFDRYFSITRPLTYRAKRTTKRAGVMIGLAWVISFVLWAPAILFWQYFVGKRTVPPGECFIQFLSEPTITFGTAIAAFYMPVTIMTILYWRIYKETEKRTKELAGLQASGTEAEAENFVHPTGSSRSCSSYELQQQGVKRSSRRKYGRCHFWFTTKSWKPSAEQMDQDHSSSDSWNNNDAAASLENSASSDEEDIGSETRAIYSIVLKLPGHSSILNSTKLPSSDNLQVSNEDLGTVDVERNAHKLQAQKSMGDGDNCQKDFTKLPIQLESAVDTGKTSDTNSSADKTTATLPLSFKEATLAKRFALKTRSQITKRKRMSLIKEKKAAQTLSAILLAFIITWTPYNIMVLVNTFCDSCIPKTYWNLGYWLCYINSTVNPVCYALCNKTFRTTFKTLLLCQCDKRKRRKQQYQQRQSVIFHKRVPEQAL

Rattus norvegicus [14] = assay: Social interaction of rats was determined after 1 hr of intraperitoneal administration at 1 mg/kg; type: functional
Summary of the method: (§3)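 Pairs of male Wistar rats (200–275 g) were acclimated to the arena for 8 min on two days. On day 3, unfamiliar pairs were formed, six pairs per group, and dosed with drug or vehicle. Interaction time and total activity were compared by one-way ANOVA with Duncan's test.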

Rattus norvegicus [15] = assay: Side effect liability of compound at intraperitoneal dose of 5 mg/kg on 16.1 (A9 units)dopamine neurons in the nigrostriatal in rat; type: functional
Rattus norvegicus [16] = assay: Antipsychotic efficacy of compound at intraperitoneal dose of 10 mg/kg on 6.1 (A10 units)dopamine neurons in the mesolimbic in rat; type: functional
Rattus norvegicus [17] = assay: Antipsychotic efficacy of compound at intraperitoneal dose of 5 mg/kg on 6.1 dopamine neurons in the mesolimbic (A10) units in rat; type: functional
Rattus norvegicus [18] = assay: Side effect liability of compound at intraperitoneal dose of 10 mg/kg on 16.1 (A9 units) dopamine neurons in the nigrostriatal in rat; type: functional
Rattus norvegicus [19] = assay: Intracranial self stimulation in rat was determined after 1 hr of oral administration of the compound; type: functional
Rattus norvegicus [20] = assay: Induction of catalepsy in rats was determined after 1 hr of intraperitoneal administration of the compound; type: functional; conditions: ip; summary of the method: as §2
[21] = target: Sigma non-opioid intracellular receptor 1 (Homo sapiens, UniProt Q99720); assay: Binding affinity against sigma receptor using [3H]-( +)-SKF10,047 radioligand
Sigma non-opioid intracellular receptor 1, sequence (Q99720 whole entry): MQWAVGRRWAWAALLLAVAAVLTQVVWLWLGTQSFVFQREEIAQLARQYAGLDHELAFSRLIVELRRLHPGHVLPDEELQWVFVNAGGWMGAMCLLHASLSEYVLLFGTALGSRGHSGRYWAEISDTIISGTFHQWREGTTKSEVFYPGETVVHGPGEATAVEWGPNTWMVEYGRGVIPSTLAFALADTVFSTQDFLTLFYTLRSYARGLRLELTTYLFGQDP

Rattus norvegicus [22] = assay: Social interaction of rats was determined after 1 hr of intraperitoneal administration at 10 mg/kg; type: functional
Summary of the method: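 Pairs of male Wistar rats (200–275 g) were acclimated to the arena for 8 min on two consecutive days. On day 3, unfamiliar rats (six pairs/group) got drug or vehicle, and 30 or 60 min later they were paired and observed for 5 min. Social interaction time and total activity were compared with controls by one-way ANOVA and Duncan's test.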

Rattus norvegicus [23] = assay: Antipsychotic efficacy of compound at intraperitoneal dose of 20 mg/kg on 1.8 (A10 units) dopamine neurons in the mesolimbic region of rat; type: functional
Summary of the method: (§4)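 Male Wistar rats (280–360 g) were dosed ip once daily for 21 days with compound suspended in distilled water plus 1 drop Tween 80; vehicle rats served as controls. Sampling began 2 h after the last dose under chloral hydrate anesthesia (400 mg/kg ip). Spontaneously active A9 and A10 dopamine units were counted per 12 tracks. Groups were compared by one-way ANOVA with Newman–Keuls post hoc.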

Rattus norvegicus [24] = assay: Side effect liability of compound at intraperitoneal dose of 20 mg/kg on 13.7 (A9 units)dopamine neurons in the nigrostriatal in rat; type: functional; summary of the method: as §4
Rattus norvegicus [25] = assay: Induction of catalepsy in rats was determined after 1 hr of intraperitoneal administration at 80 mg/kg; type: functional
Summary of the method: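 Male Wistar rats (150–250 g, 6–10/dose group) were dosed ip with compound or distilled water. Every hour for 6 h after dosing, the forepaws were placed on an elevated wooden bar, and a rat was scored cataleptic if the paws stayed on the bar for 60 s.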

Rattus norvegicus [26] = assay: Social interaction of rats was determined after 1 hr of intraperitoneal administration at 0.5 mg/kg; type: functional; summary of the method: as §3

SMILES	ED50 (Mus musculus) [mg/kg]	ED50 (Rattus norvegicus [4]) [mg/kg]	ED50 (Rattus norvegicus [5]) [mg/kg]	ED50 (Rattus norvegicus [6]) [mg/kg]	ED50 (Rattus norvegicus [8]) [mg/kg]	ED50 (Rattus norvegicus [9]) [mg/kg]	ED50 (Rattus norvegicus [20]) [mg/kg]	other results
O=C(CCCN1CCC(O)(c2ccc(Cl)cc2)CC1)c1ccc(F)cc1 [HALOPERIDOL]	0.11	0.077	0.043	0.22	0.6	0.29	–	Activity (Rattus norvegicus [1]): -26%; Change (Rattus norvegicus [2]): -35%; Change (Rattus norvegicus [3]): -30%; ED50 (Rattus norvegicus [7]): 0.65 mg/kg
COc1cc(C(C)=O)ccc1OCCCN1CCC(c2noc3cc(F)ccc23)CC1 [ILOPERIDONE]	0.095	0.15	0.7	5.2	34.8	0.07	30.7	IC50 [10]: 210 nM; IC50 [11]: 9 nM; IC50 [12]: 9 nM; IC50 (D(1A) dopamine receptor): 750 nM; IC50 [13]: > 1000 nM; Activity (Rattus norvegicus [14]): 31%; Change (Rattus norvegicus [15]): 81%; Change (Rattus norvegicus [16]): -40%; Change (Rattus norvegicus [17]): -41%; Change (Rattus norvegicus [18]): 45%; ED50 (Rattus norvegicus [19]): 1.03 mg/kg; IC50 [21]: 64 nM
CN1CCN(C2=Nc3cc(Cl)ccc3Nc3ccccc32)CC1 [CLOZAPINE]	–	7.4	11.3	29.3	> 40	0.43	–	Activity (Rattus norvegicus [22]): 39%; Change (Rattus norvegicus [23]): -79%; Change (Rattus norvegicus [24]): 37%; Activity (Rattus norvegicus [25]): 0%
Cc1nc2n(c(=O)c1CCN1CCC(c3noc4cc(F)ccc34)CC1)CCCC2 [RISPERIDONE]	0.062	0.13	0.48	1.3	3.2	–	5.7	Activity (Rattus norvegicus [26]): 27%
